Experimental data: ChEMBL document CHEMBL4000163, “Pyrazole derived ultra-short antimicrobial peptidomimetics with potent anti-biofilm activity” (Eur J Med Chem, 2017)
Values after ≈ are worked out from the molar mass of the structure shown. Active and inactive are the calls of the source. The rule behind the calls is not given here.

How the values were obtained:
[1] = test system: Pseudomonas aeruginosa; assay: Antibacterial activity against multidrug-resistant Pseudomonas aeruginosa CCARM 2109 after 18 to 20 hrs by broth microdilution assay; type: functional; conditions: read-out: MIC100
How it was run: (§1)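 Broth microdilution in 1% peptone: bacteria at 2 × 10⁶ CFU/mL mixed 1:1 with serial 2-fold peptide dilutions, 18-20 h at 37 °C; growth read as absorbance at 600 nm. MIC taken as lowest concentration giving 100% growth inhibition.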

[2] = test system: Staphylococcus aureus; assay: Antimicrobial activity against Staphylococcus aureus KCTC 1621 in presence of MgCl2; type: functional
How it was run: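 MIC by microdilution with 2 × 10⁶ CFU/ml S. aureus KCTC 1621 in LB medium supplemented with physiological salt: 150 mM NaCl, 1 mM MgCl₂ or 2.5 mM CaCl₂; growth inhibition endpoint as in the standard MIC assay.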

[3] = test system: Escherichia coli; assay: Antimicrobial activity against Escherichia coli KCTC 1682 incubated for 18 to 20 hrs by broth microdilution assay; type: functional; conditions: read-out: MIC100
How it was run: (§2)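 Broth microdilution in 1% peptone. Inoculum was 2 × 10⁶ CFU/mL mixed 1:1 with serial 2-fold peptide dilutions and incubated 18–20 h at 37 °C. Growth was read as absorbance at 600 nm; MIC is the lowest peptide concentration giving 100% growth inhibition.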

[4] = test system: Staphylococcus aureus; assay: Potency index, ratio of melittin MIC100 to compound MIC100 for methicillin resistant Staphylococcus aureus CCARM 3090; type: functional
[5] = test system: Pseudomonas aeruginosa; assay: Potency index, ratio of LL-37 MIC100 to compound MIC100 for Pseudomonas aeruginosa KCTC 1637; type: functional
[6] = test system: RAW264.7; assay: Cytotoxicity against mouse RAW264.7 cells up to 32 ug/mL after 2 days by MTT assay; type: cell-based; conditions: raw264.7, 48 h
How it was run: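 Cells in DMEM with 10% FBS seeded at 2×10^4 cells/well and incubated 24 h at 37 °C, 5% CO₂. Serial 2-fold peptide dilutions were added for 2 days, then MTT for 4 h. Formazan was dissolved in 20% SDS/0.01 M HCl and read at 570 nm. Survival is expressed as a percentage of untreated cells.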

[7] = test system: RAW264.7; assay: Antiinflammatory activity in mouse RAW264.7 cells assessed as inhibition of LPS-induced iNOS mRNA expression at 16 ug/mL after 6 hrs by RT-PCR method; type: functional, cell-based
How it was run: (§3)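 RAW264.7 cells plated at 5×10^5 cells/well and cultured overnight. They were stimulated with 20 ng/mL LPS, with or without peptide, in DMEM with 10% bovine serum, for 3 h (TNF-α) or 6 h (iNOS). Total RNA was reverse-transcribed with oligo(dT)15 primers and amplified for 30 cycles (annealing 55 °C). mRNA was analysed by PCR.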

[8] = test system: Staphylococcus aureus; assay: Potency index, ratio of LL-37 MIC100 to compound MIC100 for Staphylococcus aureus KCTC 1621; type: functional
[9] = test system: Escherichia coli; assay: Antimicrobial activity against Escherichia coli KCTC 1682 in presence of MgCl2; type: functional
How it was run: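 MIC in LB medium with added 150 mM NaCl, 1 mM MgCl₂ or 2.5 mM CaCl₂. Inoculum of 2 × 10⁶ CFU/mL with peptide. Otherwise as the broth microdilution MIC assay; MIC is the lowest concentration giving 100% growth inhibition.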

[10] = test system: Enterococcus faecium; assay: Antibacterial activity against vancomycin-resistant Enterococcus faecium ATCC 51559 after 18 to 20 hrs by broth microdilution assay; type: functional; conditions: read-out: MIC100; how it was run: as §1
[11] = test system: Staphylococcus aureus; assay: Antimicrobial activity against Staphylococcus aureus KCTC 1621 assessed as cell membrane damage at 2 times MIC after 1 hr by transmission electron microscopy; type: functional
How it was run: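 Bacteria at 2×10^7 CFU/mL in LB, washed three times in PBS. Peptide in PBS was added to a final 2 × MIC and incubated 1 h at 37 °C. Pelleted cells were resuspended in PBS, applied to glow-discharged carbon-film grids, negatively stained with 1% uranyl acetate for 1 min, and imaged by TEM at 120 kV.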

[12] = test system: RAW264.7; assay: Antiinflammatory activity in mouse RAW264.7 cells assessed as inhibition of LPS-induced TNFalpha mRNA expression at 16 ug/mL after 3 hrs by RT-PCR method; type: functional, cell-based; how it was run: as §3
[13] = test system: Staphylococcus epidermidis; assay: Antimicrobial activity against Staphylococcus epidermidis KCTC 1917 incubated for 18 to 20 hrs by broth microdilution assay; type: functional; conditions: read-out: MIC100; how it was run: as §2
[14] = Therapeutic index, ratio of MHC for sheep RBC to MIC for Staphylococcus epidermidis KCTC 1917
[15] = Therapeutic index, ratio of MHC for sheep RBC to geometric mean of MICs for four bacterial strains
[16] = test system: Staphylococcus aureus; assay: Antibacterial activity against methicillin resistant Staphylococcus aureus CCARM 3095 after 18 to 20 hrs by broth microdilution assay; type: functional; conditions: read-out: MIC100; how it was run: as §1
[17] = Therapeutic index, ratio of MHC for sheep RBC to MIC for Staphylococcus aureus KCTC 1621
[18] = test system: Staphylococcus aureus; assay: Antimicrobial activity against Staphylococcus aureus KCTC 1621 incubated for 18 to 20 hrs by broth microdilution assay; type: functional; conditions: read-out: MIC100; how it was run: as §2
[19] = test system: RAW264.7; assay: Antiinflammatory activity in mouse RAW264.7 cells assessed as inhibition of LPS-induced nitric oxide production at 16 ug/mL after 24 hrs by Griess method; type: functional; conditions: RAW264.7, 24 h
How it was run: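 RAW264.7 macrophages (5×10^5 cells/mL) stimulated with LPS (20 ng/mL), with or without peptide, for 24 h. Supernatants were mixed 1:1 with Griess reagent (1% sulfanilamide, 0.1% naphthylethylenediamine, 2% phosphoric acid) for 10 min at room temperature, read at 540 nm, and quantified against an NaNO₂ standard curve. Mean ± SEM of technical triplicates, ANOVA with Bonferroni post-test.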

[20] = test system: Enterococcus faecium; assay: Potency index, ratio of melittin MIC100 to compound MIC100 for vancomycin-resistant Enterococcus faecium ATCC 51559; type: functional
[21] = test system: Pseudomonas aeruginosa; assay: Potency index, ratio of melittin MIC100 to compound MIC100 for Pseudomonas aeruginosa KCTC 1637; type: functional
[22] = test system: Escherichia coli; assay: Antimicrobial activity against Escherichia coli KCTC 1682 using 4 hrs trypsin incubated compound measured after overnight incubation by radial diffusion assay; type: functional
How it was run: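 Radial diffusion: mid-log cells (2×10^6 CFU/ml in LB) in 0.7% agarose. Peptide stock (10 mg/mL) added to trypsin in PBS (0.2 µg/mL), 4 h at 37 °C, stopped by liquid-nitrogen freezing; 10 µL on paper discs on the plates, overnight at 37 °C. Clearance-zone diameters measured.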

Q: For N=C(N)NCCC[C@H](NC(=O)c1nn(CCc2cccc3ccccc23)cc1NC(=O)[C@H](CCCNC(=N)N)NC(=O)c1nn(CCc2cccc3ccccc23)cc1N)C(N)=O, which MIC [1] is on record?
A: Its MIC is 8 µg/mL (≈ 9.35 µM).

Q: What about the MIC [2] of the same compound?
A: The MIC was 8 µg/mL.

Q: And the MIC [3]?
A: The MIC was 32 µg/mL (≈ 37.4 µM).

Q: What about the Ratio [4] of the same compound?
A: The Ratio was 2 - 4.

Q: What about the Ratio [5] of the same compound?
A: Its Ratio is 8.

Q: And the Activity [6]?
A: The Activity was “Non-Toxic”.

Q: What about the inhibition [7] of the same compound?
A: The inhibition was “Active”.

Q: What about the Ratio [8] of the same compound?
A: The Ratio was 8.

Q: What about the MIC [9] of the same compound?
A: Its MIC is 32 µg/mL.

Q: And the MIC [10]?
A: Its MIC is 8 µg/mL (≈ 9.35 µM).

Q: What about the Activity [11] of the same compound?
A: Its Activity is “Active”.

Q: And the inhibition [12]?
A: The inhibition was “Active”.

Q: What about the MIC [13] of the same compound?
A: The MIC was 32 µg/mL (≈ 37.4 µM).

Q: What about the TI [14] of the same compound?
A: Its TI is 53.9.

Q: And the TI [15]?
A: The TI was 53.9.

Q: And the MIC [16]?
A: The MIC was 4 µg/mL (≈ 4.67 µM).

Q: And the TI [17]?
A: The TI was 53.9.

Q: And the MIC [18]?
A: Its MIC is 4 µg/mL (≈ 4.67 µM).

Q: What about the inhibition at 16 µg/mL [19] of the same compound?
A: The inhibition at 16 µg/mL was over 85%.

Q: And the Ratio [20]?
A: Its Ratio is 2.

Q: And the Ratio [21]?
A: The Ratio was 4.

Q: What about the Activity [22] of the same compound?
A: The Activity was “Active”.
